Test results published in ChEMBL document CHEMBL3352013, “The design and synthesis of potent and selective inhibitors of Trypanosoma brucei glycogen synthase kinase 3 for the treatment of human african trypanosomiasis” (J Med Chem, 2014).

Assays:
[1] = target: Homeodomain-interacting protein kinase 2 (Homo sapiens) (UniProt Q9H2X6); assay: Inhibition of HIPK2 (unknown origin) assessed as residual enzyme activity at 10 uM
[2] = target: Dual specificity tyrosine-phosphorylation-regulated kinase 1A (Homo sapiens) (UniProt Q13627); assay: Inhibition of DYRK1A (unknown origin) assessed as residual enzyme activity at 10 uM
[3] = target: Mitogen-activated protein kinase 8 (Homo sapiens) (UniProt P45983); assay: Inhibition of JNK1 (unknown origin) assessed as residual enzyme activity at 10 uM
Chain of Mitogen-activated protein kinase 8 (Homo sapiens) (P45983 whole entry): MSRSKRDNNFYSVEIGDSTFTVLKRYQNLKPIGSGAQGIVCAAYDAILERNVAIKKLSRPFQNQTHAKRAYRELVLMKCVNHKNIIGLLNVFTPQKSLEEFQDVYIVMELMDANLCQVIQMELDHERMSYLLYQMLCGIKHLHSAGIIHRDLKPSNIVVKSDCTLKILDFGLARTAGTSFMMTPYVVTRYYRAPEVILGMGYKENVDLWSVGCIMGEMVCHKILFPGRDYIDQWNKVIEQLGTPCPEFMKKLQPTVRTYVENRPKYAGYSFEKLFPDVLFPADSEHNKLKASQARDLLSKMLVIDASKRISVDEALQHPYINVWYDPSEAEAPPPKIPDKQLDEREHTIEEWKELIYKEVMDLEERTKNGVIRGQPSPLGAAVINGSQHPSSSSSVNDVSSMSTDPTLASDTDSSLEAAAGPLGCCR

[4] = target: Glycogen synthase kinase-3 beta (Homo sapiens) (UniProt P49841); assay: Inhibition of GSK3b (unknown origin) assessed as residual enzyme activity at 10 uM
Chain of Glycogen synthase kinase-3 beta (Homo sapiens) (P49841 whole entry, looked up): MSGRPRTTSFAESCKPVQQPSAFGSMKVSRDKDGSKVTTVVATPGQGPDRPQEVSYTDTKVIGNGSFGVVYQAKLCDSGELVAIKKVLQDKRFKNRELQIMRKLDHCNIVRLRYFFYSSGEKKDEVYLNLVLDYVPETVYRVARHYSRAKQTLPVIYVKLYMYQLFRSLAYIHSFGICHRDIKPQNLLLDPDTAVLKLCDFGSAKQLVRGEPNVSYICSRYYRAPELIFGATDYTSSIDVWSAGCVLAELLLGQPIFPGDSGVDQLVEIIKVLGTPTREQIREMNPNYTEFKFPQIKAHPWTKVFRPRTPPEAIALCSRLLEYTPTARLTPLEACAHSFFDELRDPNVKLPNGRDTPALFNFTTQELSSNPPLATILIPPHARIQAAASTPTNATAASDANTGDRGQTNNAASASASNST

[5] = target: Mitogen-activated protein kinase 9 (Homo sapiens) (UniProt P45984); assay: Inhibition of JNK2 (unknown origin) assessed as residual enzyme activity at 10 uM
Chain of Mitogen-activated protein kinase 9 (Homo sapiens) (P45984 whole entry, looked up): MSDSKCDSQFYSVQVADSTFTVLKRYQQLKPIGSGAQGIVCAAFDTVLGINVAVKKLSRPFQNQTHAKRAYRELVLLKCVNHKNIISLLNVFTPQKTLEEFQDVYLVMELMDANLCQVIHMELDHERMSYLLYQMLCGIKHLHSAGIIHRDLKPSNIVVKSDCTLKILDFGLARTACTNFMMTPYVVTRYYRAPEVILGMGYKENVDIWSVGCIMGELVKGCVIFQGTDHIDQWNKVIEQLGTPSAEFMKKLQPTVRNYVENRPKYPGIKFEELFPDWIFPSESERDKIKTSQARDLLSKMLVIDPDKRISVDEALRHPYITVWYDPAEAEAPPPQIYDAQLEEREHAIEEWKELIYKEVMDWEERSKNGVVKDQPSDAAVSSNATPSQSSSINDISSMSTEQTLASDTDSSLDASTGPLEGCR

[6] = target: T1, Dual specificity tyrosine-phosphorylation-regulated kinase 3 (Homo sapiens) (UniProt O43781); assay: Inhibition of DYRK3 (unknown origin) assessed as residual enzyme activity at 10 uM
T1 sequence (whole entry): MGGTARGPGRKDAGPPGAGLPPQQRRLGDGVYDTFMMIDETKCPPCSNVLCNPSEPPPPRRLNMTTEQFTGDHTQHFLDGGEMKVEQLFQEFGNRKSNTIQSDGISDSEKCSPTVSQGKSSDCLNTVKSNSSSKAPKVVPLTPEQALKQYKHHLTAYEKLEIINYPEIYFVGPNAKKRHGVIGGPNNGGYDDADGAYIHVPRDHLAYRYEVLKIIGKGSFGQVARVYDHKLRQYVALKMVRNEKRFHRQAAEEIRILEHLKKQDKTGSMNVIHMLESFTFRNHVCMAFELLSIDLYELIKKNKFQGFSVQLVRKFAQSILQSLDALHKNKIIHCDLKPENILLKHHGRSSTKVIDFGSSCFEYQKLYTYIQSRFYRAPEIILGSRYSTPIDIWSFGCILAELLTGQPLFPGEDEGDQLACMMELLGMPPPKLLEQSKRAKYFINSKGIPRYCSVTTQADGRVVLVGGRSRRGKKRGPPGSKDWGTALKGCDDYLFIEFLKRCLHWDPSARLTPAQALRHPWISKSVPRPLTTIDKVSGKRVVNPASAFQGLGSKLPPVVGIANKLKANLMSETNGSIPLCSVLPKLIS

[7] = target: Glycogen synthase kinase-3 (Homo sapiens, UniProt P49840+P49841); assay: Inhibition of human GSK3 using biotinylated GSP2 substrate by flashplate assay; assay type: protein assay
[8] = Selectivity ratio, ratio of IC50 for human CDK2/cyclin A to IC50 for Trypanosoma brucei GSK3
[9] = target: Serine/threonine-protein kinase pim-3 (Homo sapiens) (UniProt Q86V86); assay: Inhibition of PIM3 (unknown origin) assessed as residual enzyme activity at 10 uM
[10] = Inhibition of Trypanosoma brucei GSK3 using biotinylated GSP2 substrate by flashplate assay
How it was run: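 Radiometric Flashplate assay: 2.5 nM TbGSK3 short, 1 μM biotinylated GSP2, 1 μM ATP plus [γ-33P]-ATP. 10-point titration 30 μM to 0.3 nM final, 1% DMSO. IC50 averaged over two or more experiments; standard GW8510 used for reproducibility (MSR).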

[11] = target: T2, Mitogen-activated protein kinase 15 (Homo sapiens) (UniProt Q8TD08); assay: Inhibition of ERK8 (unknown origin) assessed as residual enzyme activity at 10 uM
T2 sequence (whole entry): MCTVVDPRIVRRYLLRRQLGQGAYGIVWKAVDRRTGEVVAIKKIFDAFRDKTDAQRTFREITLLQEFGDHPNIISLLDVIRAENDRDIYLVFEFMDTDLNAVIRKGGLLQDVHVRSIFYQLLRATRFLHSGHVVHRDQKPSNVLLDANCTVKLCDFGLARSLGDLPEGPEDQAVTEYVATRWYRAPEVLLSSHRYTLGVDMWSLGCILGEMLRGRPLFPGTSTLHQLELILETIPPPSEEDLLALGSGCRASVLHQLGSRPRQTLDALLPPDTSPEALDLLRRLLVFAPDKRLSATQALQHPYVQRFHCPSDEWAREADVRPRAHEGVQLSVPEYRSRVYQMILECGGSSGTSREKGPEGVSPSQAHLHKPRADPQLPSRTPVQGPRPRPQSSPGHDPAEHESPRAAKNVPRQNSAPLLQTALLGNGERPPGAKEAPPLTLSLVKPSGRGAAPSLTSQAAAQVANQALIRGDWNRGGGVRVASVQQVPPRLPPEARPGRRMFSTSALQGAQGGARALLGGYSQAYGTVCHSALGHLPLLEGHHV

[12] = target: Maternal embryonic leucine zipper kinase (Homo sapiens) (UniProt Q14680); assay: Inhibition of MELK (unknown origin) assessed as residual enzyme activity at 10 uM
Chain of Maternal embryonic leucine zipper kinase (Homo sapiens) (Q14680 whole entry, looked up): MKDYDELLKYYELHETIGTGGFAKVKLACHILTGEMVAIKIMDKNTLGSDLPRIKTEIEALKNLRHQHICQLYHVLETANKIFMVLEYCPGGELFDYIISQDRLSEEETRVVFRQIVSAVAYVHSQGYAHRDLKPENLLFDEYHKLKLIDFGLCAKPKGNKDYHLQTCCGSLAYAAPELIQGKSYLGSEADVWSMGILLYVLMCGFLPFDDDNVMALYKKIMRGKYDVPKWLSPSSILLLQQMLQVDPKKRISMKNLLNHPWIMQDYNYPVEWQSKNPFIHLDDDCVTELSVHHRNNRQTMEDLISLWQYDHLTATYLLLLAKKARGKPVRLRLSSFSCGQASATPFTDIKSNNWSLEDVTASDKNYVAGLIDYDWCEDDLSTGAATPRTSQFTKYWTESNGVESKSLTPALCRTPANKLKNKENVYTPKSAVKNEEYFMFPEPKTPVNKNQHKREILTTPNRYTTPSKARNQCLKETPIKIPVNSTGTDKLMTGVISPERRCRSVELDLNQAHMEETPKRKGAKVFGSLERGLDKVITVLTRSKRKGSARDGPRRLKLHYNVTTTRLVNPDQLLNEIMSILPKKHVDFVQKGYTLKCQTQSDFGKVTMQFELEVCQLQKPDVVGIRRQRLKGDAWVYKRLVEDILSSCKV

[13] = target: T3, Dual specificity tyrosine-phosphorylation-regulated kinase 2 (Homo sapiens) (UniProt Q92630); assay: Inhibition of DYRK2 (unknown origin) assessed as residual enzyme activity at 10 uM
T3 sequence (whole entry): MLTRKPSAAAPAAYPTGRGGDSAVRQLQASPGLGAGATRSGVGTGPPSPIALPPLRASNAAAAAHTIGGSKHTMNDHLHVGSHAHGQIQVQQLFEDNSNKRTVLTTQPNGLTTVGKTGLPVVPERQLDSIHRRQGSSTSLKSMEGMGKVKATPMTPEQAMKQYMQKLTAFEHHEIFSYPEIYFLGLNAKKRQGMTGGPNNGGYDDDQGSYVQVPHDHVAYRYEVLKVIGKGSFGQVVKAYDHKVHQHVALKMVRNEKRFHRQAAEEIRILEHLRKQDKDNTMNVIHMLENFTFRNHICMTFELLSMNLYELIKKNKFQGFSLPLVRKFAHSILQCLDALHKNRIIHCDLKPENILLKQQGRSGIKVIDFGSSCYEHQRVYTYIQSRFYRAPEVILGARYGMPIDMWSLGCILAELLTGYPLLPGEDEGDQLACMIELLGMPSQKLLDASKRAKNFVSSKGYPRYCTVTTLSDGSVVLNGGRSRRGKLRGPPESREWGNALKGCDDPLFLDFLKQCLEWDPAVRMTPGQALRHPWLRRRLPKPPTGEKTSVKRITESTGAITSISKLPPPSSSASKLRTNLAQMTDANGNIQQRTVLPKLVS

[14] = target: CDK2/Cyclin A2 (Homo sapiens, UniProt P24941); assay: Inhibition of human CDK2/cyclin A using Biotin-C6-PKTPKKAKKL substrate; assay type: protein-complex assay
[15] = target: Serine/threonine-protein kinase pim-1 (Homo sapiens) (UniProt P11309); assay: Inhibition of PIM1 (unknown origin) assessed as residual enzyme activity at 10 uM
Chain of Serine/threonine-protein kinase pim-1 (Homo sapiens) (P11309 whole entry, looked up): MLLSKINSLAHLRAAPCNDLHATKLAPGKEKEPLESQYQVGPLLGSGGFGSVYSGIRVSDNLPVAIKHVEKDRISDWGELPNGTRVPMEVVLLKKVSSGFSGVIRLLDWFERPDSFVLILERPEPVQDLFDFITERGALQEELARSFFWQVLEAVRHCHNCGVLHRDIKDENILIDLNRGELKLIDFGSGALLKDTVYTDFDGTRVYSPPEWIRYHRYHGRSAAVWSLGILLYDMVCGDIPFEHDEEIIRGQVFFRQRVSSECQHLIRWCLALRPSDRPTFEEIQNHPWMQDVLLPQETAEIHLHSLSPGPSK

[16] = Selectivity ratio, ratio of IC50 for human GSK3 to IC50 Trypanosoma brucei GSK3
[17] = target: Cyclin-dependent kinase 2 (Homo sapiens) (UniProt P24941); assay: Inhibition of CDK2 (unknown origin) assessed as residual enzyme activity at 10 uM
[18] = target: Insulin-like growth factor 1 receptor (Homo sapiens) (UniProt P08069); assay: Inhibition of IGF-1R (unknown origin) assessed as residual enzyme activity at 10 uM
[19] = target: Dual specificity mitogen-activated protein kinase kinase 1 (Homo sapiens) (UniProt Q02750); assay: Inhibition of MKK1 (unknown origin) assessed as residual enzyme activity at 10 uM
Chain of Dual specificity mitogen-activated protein kinase kinase 1 (Homo sapiens) (Q02750 whole entry): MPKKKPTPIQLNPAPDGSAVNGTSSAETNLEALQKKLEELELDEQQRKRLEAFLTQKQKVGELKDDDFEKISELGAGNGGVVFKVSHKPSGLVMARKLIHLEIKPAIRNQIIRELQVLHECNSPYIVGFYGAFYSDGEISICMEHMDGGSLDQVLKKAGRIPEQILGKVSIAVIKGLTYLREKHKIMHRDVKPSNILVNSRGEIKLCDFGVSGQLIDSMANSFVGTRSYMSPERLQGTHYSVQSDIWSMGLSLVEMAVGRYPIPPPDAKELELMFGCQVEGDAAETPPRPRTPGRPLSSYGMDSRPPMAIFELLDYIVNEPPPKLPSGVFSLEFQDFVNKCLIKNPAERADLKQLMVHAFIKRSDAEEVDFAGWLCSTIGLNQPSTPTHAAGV

[20] = test system: MRC5; assay: Cytotoxicity against human MRC5 cells assessed as growth inhibition after 72 hrs; assay type: cell-based; conditions: MRC5, 72 h
How it was run: (§1)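 Resazurin viability assay: 2 × 10³ cells/well (MRC5 in MEM + 10% FBS; bloodstream-form T. b. brucei in appropriate medium), compounds 50 μM to 0.5 nM, 37 °C, 5% CO₂ for 69 h, then resazurin 50 μM final for further 4 h; fluorescence read. Concentration giving 50% growth inhibition over 72 h; average of two or more experiments.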

[21] = test system: Trypanosoma brucei brucei; assay: Trypanocidal activity against bloodstream stage of Trypanosoma brucei brucei assessed as inhibition of proliferation after 72 hrs; assay type: functional, organism-based; how it was run: as §1
[22] = target: Mitogen-activated protein kinase 1 (Homo sapiens) (UniProt P28482); assay: Inhibition of ERK2 (unknown origin) assessed as residual enzyme activity at 10 uM
Chain of Mitogen-activated protein kinase 1 (Homo sapiens) (P28482 whole entry): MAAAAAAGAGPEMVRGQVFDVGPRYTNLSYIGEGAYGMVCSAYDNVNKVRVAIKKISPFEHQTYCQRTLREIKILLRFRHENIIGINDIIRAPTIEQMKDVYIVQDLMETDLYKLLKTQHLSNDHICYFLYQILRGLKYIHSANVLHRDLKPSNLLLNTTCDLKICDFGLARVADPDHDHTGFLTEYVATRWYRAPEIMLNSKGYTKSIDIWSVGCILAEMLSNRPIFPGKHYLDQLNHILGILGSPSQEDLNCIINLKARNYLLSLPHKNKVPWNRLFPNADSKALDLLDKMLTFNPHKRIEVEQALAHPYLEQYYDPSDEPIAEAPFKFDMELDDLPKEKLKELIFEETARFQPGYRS

[23] = target: MAP kinase-activated protein kinase 2 (Homo sapiens) (UniProt P49137); assay: Inhibition of MAPKAP-K2 (unknown origin) assessed as residual enzyme activity at 10 uM
Chain of MAP kinase-activated protein kinase 2 (Homo sapiens) (P49137 whole entry, looked up): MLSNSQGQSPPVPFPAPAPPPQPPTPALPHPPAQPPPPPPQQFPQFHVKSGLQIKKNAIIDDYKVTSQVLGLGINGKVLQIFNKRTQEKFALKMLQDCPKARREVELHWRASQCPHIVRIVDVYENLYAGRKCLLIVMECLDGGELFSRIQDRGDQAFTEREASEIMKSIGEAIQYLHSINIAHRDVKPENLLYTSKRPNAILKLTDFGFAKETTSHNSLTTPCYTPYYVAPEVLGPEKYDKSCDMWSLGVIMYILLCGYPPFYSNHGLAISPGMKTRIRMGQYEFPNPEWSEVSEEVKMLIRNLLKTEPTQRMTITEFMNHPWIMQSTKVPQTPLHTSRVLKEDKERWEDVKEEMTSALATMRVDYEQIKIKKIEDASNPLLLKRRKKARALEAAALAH

[24] = target: Misshapen-like kinase 1 (Homo sapiens) (UniProt Q8N4C8); assay: Inhibition of MINK1 (unknown origin) assessed as residual enzyme activity at 10 uM

Chain of Homeodomain-interacting protein kinase 2 (Homo sapiens) (Q9H2X6 whole entry, looked up): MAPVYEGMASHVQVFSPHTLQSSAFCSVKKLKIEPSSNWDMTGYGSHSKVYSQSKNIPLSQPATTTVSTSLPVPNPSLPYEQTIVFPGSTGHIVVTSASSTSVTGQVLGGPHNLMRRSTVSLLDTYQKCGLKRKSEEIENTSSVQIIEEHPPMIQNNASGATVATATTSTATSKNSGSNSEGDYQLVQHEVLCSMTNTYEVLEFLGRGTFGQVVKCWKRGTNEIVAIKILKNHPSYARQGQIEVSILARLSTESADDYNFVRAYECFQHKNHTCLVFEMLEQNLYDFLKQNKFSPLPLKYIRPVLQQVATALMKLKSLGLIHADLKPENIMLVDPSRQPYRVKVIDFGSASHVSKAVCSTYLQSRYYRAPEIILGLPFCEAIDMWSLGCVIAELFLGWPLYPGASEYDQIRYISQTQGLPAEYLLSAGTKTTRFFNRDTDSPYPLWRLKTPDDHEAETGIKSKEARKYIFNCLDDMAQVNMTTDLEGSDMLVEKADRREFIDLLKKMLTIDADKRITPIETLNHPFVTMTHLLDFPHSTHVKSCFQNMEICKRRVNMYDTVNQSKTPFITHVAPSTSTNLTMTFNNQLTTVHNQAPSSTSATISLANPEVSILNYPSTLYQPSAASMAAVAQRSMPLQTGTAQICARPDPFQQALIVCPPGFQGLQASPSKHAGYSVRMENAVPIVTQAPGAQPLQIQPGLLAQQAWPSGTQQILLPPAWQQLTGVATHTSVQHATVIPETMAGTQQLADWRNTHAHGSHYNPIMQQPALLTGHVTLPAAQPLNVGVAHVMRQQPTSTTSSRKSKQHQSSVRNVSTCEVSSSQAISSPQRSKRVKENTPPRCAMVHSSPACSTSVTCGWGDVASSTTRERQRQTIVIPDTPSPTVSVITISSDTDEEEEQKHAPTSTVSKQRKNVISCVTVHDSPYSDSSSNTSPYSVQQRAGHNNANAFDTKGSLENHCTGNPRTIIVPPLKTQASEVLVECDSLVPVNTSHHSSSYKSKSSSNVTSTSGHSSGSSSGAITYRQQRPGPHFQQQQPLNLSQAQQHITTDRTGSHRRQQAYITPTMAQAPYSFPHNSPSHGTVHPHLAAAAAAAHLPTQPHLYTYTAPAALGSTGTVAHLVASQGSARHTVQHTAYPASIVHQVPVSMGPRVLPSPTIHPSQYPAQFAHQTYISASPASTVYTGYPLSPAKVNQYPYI

| Structure (SMILES) | Activity [1] [%] | Activity [2] [%] | Activity [3] [%] | Activity [4] [%] | Activity [5] [%] | Activity [6] [%] | IC50 [7] [nM] | Ratio IC50 [8] | Activity [9] [%] | IC50 [10] [nM] | Activity [11] [%] | Activity [12] [%] | Activity [13] [%] | IC50 [14] [nM] | Activity [15] [%] | Ratio IC50 [16] | Activity [17] [%] | Activity [18] [%] | EC50 [20] [nM] | EC50 [21] [nM] | also measured |
| --- | --- | --- | --- | --- | --- | --- | --- | --- | --- | --- | --- | --- | --- | --- | --- | --- | --- | --- | --- | --- | --- |
| COc1cccc(OC)c1C(=O)Nc1c[nH]nc1C(=O)N[C@H]1CC[C@H](OC)CC1 | 100 | 84 | 77 | 0 | 82 | 100 | < 5 | 95 | 94 | 2 | 27 | 100 | 63 | 190 | 100 | < 2.5 | 9 | 100 | 31000 | 500 | Activity [19]: 83%; Activity [22]: 51%; Activity [23]: 33% |
| CO[C@H]1CC[C@H](NC(=O)c2n[nH]cc2NC(=O)c2ccc(-c3ccccc3)o2)CC1 | 4 | 1 | 8 | 0 | 15 | 2 | < 5 | 1.4 | 1 | 7 | 7 | 13 | 1 | 10 | 13 | – | 1 | 15 | 100 | 300 | Activity [19]: 17%; Activity [22]: 2%; Activity [23]: 90% |
| COc1cccc(OC)c1C(=O)Nc1c[nH]nc1C(=O)NCc1ccccc1 | 93 | 79 | 71 | 10 | 63 | 80 | 330 | > 10000 | 96 | 1 | 47 | 96 | 28 | > 10000 | 92 | 330 | 38 | 79 | 50000 | 5900 | Activity [24]: 18%; Activity [19]: 76%; Activity [22]: 92%; Activity [23]: 13% |
| CO[C@H]1CC[C@H](NC(=O)c2n[nH]cc2NC(=O)Cc2c(Cl)cccc2Cl)CC1 | – | – | – | – | – | – | 200 | 1.3 | – | 230 | – | – | – | 290 | – | 0.87 | – | – | 3100 | 7300 | – |
| CO[C@H]1CC[C@H](NC(=O)c2n[nH]cc2NC(=O)c2ccccc2)CC1 | 14 | 6 | 31 | 33 | 51 | 24 | < 5 | – | 19 | 24 | 14 | 32 | 3 | 38 | 46 | – | 1 | 96 | 800 | 1300 | Activity [19]: 54%; Activity [22]: 18%; Activity [23]: 92% |
| COc1cccc(OC)c1C(=O)Nc1c[nH]nc1C(=O)NCc1ccccn1 | – | – | – | – | – | – | 320 | > 670 | – | 15 | – | – | – | > 10000 | – | 21 | – | – | > 50000 | 20000 | – |
| CO[C@H]1CC[C@H](NC(=O)c2n[nH]cc2NC(=O)c2c(C)nc3ccccn23)CC1 | – | – | – | – | – | – | 42 | 22 | – | 100 | – | – | – | 2200 | – | 0.42 | – | – | 34000 | 2900 | – |
| COCCNC(=O)c1n[nH]cc1NC(=O)c1c(OC)cccc1OC | – | – | – | – | – | – | 300 | > 290 | – | 34 | – | – | – | > 10000 | – | 8.8 | – | – | > 50000 | 43000 | – |
| CO[C@H]1CC[C@H](NC(=O)c2n[nH]cc2NC(=O)C2CCC(F)(F)CC2)CC1 | – | – | – | – | – | – | 8 | 2 | – | 500 | – | – | – | 1000 | – | 0.16 | – | – | > 50000 | 16000 | – |
| COC(=O)c1n[nH]cc1NC(=O)c1c(OC)cccc1OC | – | – | – | – | – | – | 4500 | > 19 | – | 520 | – | – | – | > 10000 | – | 8.7 | – | – | > 50000 | > 50000 | – |
| COc1cccc(OC)c1C(=O)Nc1c[nH]nc1C(=O)NC1CCC1 | – | – | – | – | – | – | 80 | 300 | – | 8 | – | – | – | 2400 | – | 10 | – | – | > 50000 | 12000 | – |
| COc1cccc(OC)c1C(=O)Nc1c[nH]nc1C(=O)Nc1ccccn1 | – | – | – | – | – | – | 940 | > 31 | – | 320 | – | – | – | > 10000 | – | 2.9 | – | – | > 50000 | > 50000 | – |
